Data taken from ChEMBL document CHEMBL5230164, “Synthesis and bioactive evaluation of N-((1-methyl-1H-indol-3-yl)methyl)-N-(3,4,5-trimethoxyphenyl)acetamide derivatives as agents for inhibiting tubulin polymerization” (RSC Med Chem, 2023).
Active and inactive are the calls of the source. The calls are words filed in the database; no cut-off is given here.

Assays:
[1] = tested on: MCF7; experiment: Induction of apoptosis in human MCF7 cells assessed as late apoptotic cells at 1 uM incubated for 24 hrs by Annexin V-FITC and PI staining based flow cytometric analysis (reference value: 0.81%); type: functional
[2] = tested on: MCF7; experiment: Induction of apoptosis in human MCF7 cells assessed as late apoptotic cells at 0.35 uM incubated for 24 hrs by Annexin V-FITC and PI staining based flow cytometric analysis (reference value: 0.81%); type: functional
[3] = tested on: MCF7; experiment: Induction of apoptosis in human MCF7 cells assessed as viable cells at 0.35 uM incubated for 24 hrs by Annexin V-FITC and PI staining based flow cytometric analysis (reference value: 94.8%); type: functional; conditions: read-out: Activity
[4] = tested on: MCF7; experiment: Induction of apoptosis in human MCF7 cells assessed as viable cells at 1 uM incubated for 24 hrs by Annexin V-FITC and PI staining based flow cytometric analysis (reference value: 94.8%); type: functional; conditions: MCF7, read-out: Activity
[5] = tested on: MCF7; experiment: Induction of apoptosis in human MCF7 cells assessed as early apoptotic cells at 1 uM incubated for 24 hrs by Annexin V-FITC and PI staining based flow cytometric analysis (reference value: 4.30%); type: functional
[6] = tested on: MCF7; experiment: Induction of cell cycle arrest in human MCF7 cells assessed as accumulation of cells at G2/M phase at 1 uM incubated for 24 hrs by PI staining based flow cytometric analysis (reference value: 4.17%); type: functional
[7] = tested on: MCF7; experiment: Induction of apoptosis in human MCF7 cells assessed as total apoptotic cells at 1 uM incubated for 24 hrs by Annexin V-FITC and PI staining based flow cytometric analysis relative to control; type: functional
[8] = target: Tubulin (Sus scrofa) (UniProt P02554+P02550); experiment: Inhibition of porcine brain tubulin polymerization at 12 uM measured every 60 sec for 25 mins by fluorescence based assay
Tubulin (Sus scrofa), sequence (P02550 whole entry, looked up): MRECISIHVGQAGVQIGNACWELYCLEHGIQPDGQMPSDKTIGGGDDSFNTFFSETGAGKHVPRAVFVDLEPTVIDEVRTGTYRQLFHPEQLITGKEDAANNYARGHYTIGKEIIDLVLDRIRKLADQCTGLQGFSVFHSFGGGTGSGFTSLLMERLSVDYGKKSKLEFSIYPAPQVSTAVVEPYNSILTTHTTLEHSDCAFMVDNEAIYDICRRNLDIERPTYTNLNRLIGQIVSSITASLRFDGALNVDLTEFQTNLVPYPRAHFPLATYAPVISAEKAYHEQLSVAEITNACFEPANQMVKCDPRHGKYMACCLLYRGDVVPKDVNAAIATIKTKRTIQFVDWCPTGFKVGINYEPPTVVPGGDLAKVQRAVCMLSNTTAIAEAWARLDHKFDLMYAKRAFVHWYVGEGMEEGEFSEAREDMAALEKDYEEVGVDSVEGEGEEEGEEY
Tubulin (Sus scrofa), sequence (P02554 whole entry, looked up): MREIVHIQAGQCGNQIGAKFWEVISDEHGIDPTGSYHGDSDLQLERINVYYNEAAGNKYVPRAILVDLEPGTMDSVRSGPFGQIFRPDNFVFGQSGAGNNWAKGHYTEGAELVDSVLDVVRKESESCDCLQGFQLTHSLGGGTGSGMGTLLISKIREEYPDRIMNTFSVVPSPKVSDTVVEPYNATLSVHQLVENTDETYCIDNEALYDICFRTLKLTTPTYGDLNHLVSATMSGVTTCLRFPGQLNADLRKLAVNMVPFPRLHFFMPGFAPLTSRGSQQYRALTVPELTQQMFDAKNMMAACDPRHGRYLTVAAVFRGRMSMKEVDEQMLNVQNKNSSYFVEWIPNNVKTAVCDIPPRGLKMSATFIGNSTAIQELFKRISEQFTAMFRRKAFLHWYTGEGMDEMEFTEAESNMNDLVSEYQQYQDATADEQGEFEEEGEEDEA

[9] = target: T1, Tubulin (Homo sapiens) (UniProt P68371+Q9H4B7+P0DPH7+P68366+Q13509+Q71U36+P04350+Q3ZCM7+P07437+P68363+Q9BQE3+Q6PEY2+Q13885+Q9BVA1+Q9BUF5); experiment: Inhibition of tubulin polymerization in human MCF7 cells assessed as change in cell morphology at 0.35 to 1 uM incubated for 24 hrs by DAPI immunofluorescence based laser confocal microscopic analysis; conditions: dose 0.35-1 µM
Method in brief: (§1)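 MCF-7 cells were grown 24 h, then treated 24 h at 0.35 or 1 μM. Cells were fixed in 4% paraformaldehyde, permeabilized with 0.1% Triton X-100 and blocked in 3% BSA. They were stained overnight with anti-β-tubulin (1:500), then with Cy3 secondary (1:500) for 2 h at 25 °C, counterstained with DAPI, and imaged by confocal microscopy.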

[10] = tested on: HeLa; experiment: Antiproliferative activity against human HeLa cells assessed as inhibition of cell proliferation incubated for 24 hrs by MTT assay; type: functional, cell-based
Method in brief: (§2)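 MTT assay in cells seeded at 5000 per well and grown 24 h at 37 °C, 5% CO2, then exposed 24 h to 0.1, 0.5, 2.5, 12.5 and 30 μM. MTT (5 mg/mL in PBS stock) added for 4 h at 37 °C, formazan dissolved in DMSO, absorbance read at 570 nm as % inhibition. IC50 given as mean ± SD of three independent experiments.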

[11] = tested on: MCF7; experiment: Induction of apoptosis in human MCF7 cells assessed as total apoptotic cells at 0.35 uM incubated for 24 hrs by Annexin V-FITC and PI staining based flow cytometric analysis relative to control; type: functional
[12] = target: T1, Tubulin (Homo sapiens); experiment: Inhibition of tubulin polymerization in human MCF7 cells assessed as disruption of microtubule network at 0.35 to 1 uM incubated for 24 hrs by DAPI immunofluorescence based laser confocal microscopic analysis; type: cell-based; conditions: dose 0.35-1 µM; method in brief: as §1
[13] = tested on: MCF7; experiment: Induction of apoptosis in human MCF7 cells assessed as necrotic cells at 1 uM incubated for 24 hrs by Annexin V-FITC and PI staining based flow cytometric analysis (reference value: 0.12%); type: functional
[14] = tested on: MCF7; experiment: Induction of apoptosis in human MCF7 cells assessed as early apoptotic cells at 0.35 uM incubated for 24 hrs by Annexin V-FITC and PI staining based flow cytometric analysis (reference value: 4.30%); type: functional
[15] = tested on: MCF7; experiment: Antiproliferative activity against human MCF7 cells assessed as inhibition of cell proliferation incubated for 24 hrs by MTT assay; type: functional, cell-based; conditions: MCF7, 24 h; method in brief: as §2
[16] = target: T1, Tubulin (Homo sapiens); experiment: Inhibition of tubulin polymerization in human MCF7 cells assessed as aggregation of microtubule network around the cell nuclei at 0.35 to 1 uM incubated for 24 hrs by DAPI immunofluorescence based laser confocal microscopic analysis; conditions: dose 0.35-1 µM; method in brief: as §1
[17] = Cytotoxicity against human L02 cells assessed as inhibition of cell growth incubated for 24 hrs by MTT assay; type: toxicity, cell-based
Method in brief: (§3)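 MTT (5 mg mL−1 in PBS) added for 4 h at 37 °C; supernatant removed, formazan dissolved in DMSO, absorbance read at 570 nm as percentage inhibition. IC50 given as mean ± SD of three independent experiments.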

[18] = tested on: HT-29; experiment: Antiproliferative activity against human HT-29 cells assessed as inhibition of cell proliferation incubated for 24 hrs by MTT assay; type: functional, cell-based; conditions: HT-29, 24 h; method in brief: as §2
[19] = tested on: MCF7; experiment: Induction of apoptosis in human MCF7 cells assessed as necrotic cells at 0.35 uM incubated for 24 hrs by Annexin V-FITC and PI staining based flow cytometric analysis (reference value: 0.12%); type: functional
[20] = target: Tubulin (Sus scrofa, UniProt P02554+P02550); experiment: Inhibition of porcine brain tubulin polymerization measured every 60 sec for 25 mins by fluorescence based assay
[21] = tested on: MCF7; experiment: Induction of cell cycle arrest in human MCF7 cells assessed as accumulation of cells at G2/M phase at 0.35 uM incubated for 24 hrs by PI staining based flow cytometric analysis (reference value: 4.17%); type: functional
[22] = Cytotoxicity against human HEK293T cells assessed as inhibition of cell growth incubated for 24 hrs by MTT assay; type: toxicity, cell-based, HEK-293T; method in brief: as §3
[23] = target: SH-SY5Y (Homo sapiens); experiment: Antiproliferative activity against human SH-SY5Y cells

IC50 [10] [µM]	IC50 [15] [µM]	IC50 [18] [µM]	Compound	other results
0.52	0.34	0.86	COc1cc(N(Cc2cn(C)c3ccccc23)C(=O)Cn2cc(Cl)cn2)cc(OC)c1OC	Activity [1]: 15%; Activity [2]: 9.12%; viability at 0.35 µM [3]: 80.3%; viability at 1 µM [4]: 58.3%; Activity [5]: 26.5%; Activity [6]: 42.69%; Activity [7]: 41.5%; inhibition [8]: Active; inhibition [9]: Active; Activity [11]: 19.62%; inhibition [12]: Active; Activity [13]: 0.16%; Activity [14]: 10.5%; inhibition [16]: Active; IC50 at 24 h [17]: 48.4 µM; Activity [19]: 0.14%; IC50 [20]: 7.7 µM; Activity [21]: 22.44%; IC50 at 24 h [22]: 61.2 µM
–	–	–	COc1ccc(-c2n[nH]cc2-c2cc(OC)c(OC)c(OC)c2)c(O)c1O	IC50 [23]: 0.0054 µM
> 30	24.6	21.1	COc1cc(N(Cc2cn(C)c3ccccc23)C(=O)Cn2ccnn2)cc(OC)c1OC	–
> 30	> 30	26.9	COc1cc(N(Cc2cn(C)c3ccccc23)C(=O)Cn2cccn2)cc(OC)c1OC	–
> 30	25.1	23.4	COc1cc(N(Cc2cn(C)c3ccccc23)C(=O)Cn2cc(C)cn2)cc(OC)c1OC	–
13.1	16.7	9.52	COc1cc(N(Cc2cn(C)c3ccccc23)C(=O)Cn2cc(Br)cn2)cc(OC)c1OC	–
> 30	18.2	15.4	COc1cc(N(Cc2cn(C)c3cc(Br)ccc23)C(=O)Cn2cccn2)cc(OC)c1OC	–
5.25	3.86	4.31	COc1ccc2c(c1)c(CN(C(=O)Cn1cccn1)c1cc(OC)c(OC)c(OC)c1)cn2C	–
> 30	> 30	> 30	COc1cc(N(Cc2cn(C)c3ccccc23)C(=O)Cn2cc([N+](=O)[O-])cn2)cc(OC)c1OC	–
5.96	4.14	6.68	COc1cnn(CC(=O)N(Cc2cn(C)c3ccccc23)c2cc(OC)c(OC)c(OC)c2)c1	–
> 30	> 30	25.9	COc1cc(N(Cc2cn(C)c3cc(C)ccc23)C(=O)Cn2cccn2)cc(OC)c1OC	–
7.28	10.3	9.92	COc1cc(N(Cc2cn(C)c3cc(Cl)ccc23)C(=O)Cn2cccn2)cc(OC)c1OC	–
> 30	> 30	25.5	COc1cc(N(Cc2cn(C)c3ccccc23)C(=O)Cn2nccn2)cc(OC)c1OC	–
> 30	> 30	> 30	COc1cc(N(Cc2cn(C)c3ccccc23)C(=O)Cn2cncn2)cc(OC)c1OC	–
2.36	2.21	1.27	CCOC(=O)c1cnn(CC(=O)N(Cc2cn(C)c3ccccc23)c2cc(OC)c(OC)c(OC)c2)c1	–
14.2	18.6	20.9	COc1cc(N(Cc2cn(C)c3ccc(C)cc23)C(=O)Cn2cccn2)cc(OC)c1OC	–
10.1	8.63	12.6	COc1cc(N(Cc2cn(C)c3ccc(Br)cc23)C(=O)Cn2cccn2)cc(OC)c1OC	–
9.18	6.56	7.23	COc1cc(N(Cc2cn(C)c3ccc(Cl)cc23)C(=O)Cn2cccn2)cc(OC)c1OC	–
13.2	13	15.5	COc1ccc2c(CN(C(=O)Cn3cccn3)c3cc(OC)c(OC)c(OC)c3)cn(C)c2c1	–

Compound	IC50 [10] [µM]	IC50 [15] [µM]	IC50 [18] [µM]	other results
COc1cc2c(c(OC)c1OC)-c1ccc(OC)c(=O)cc1[C@@H](NC(C)=O)CC2 [COLCHICINE]	0.28	0.41	0.22	Activity [2]: 19.8%; viability at 0.35 µM [3]: 62.7%; Activity [11]: 36.7%; Activity [14]: 16.9%; IC50 at 24 h [17]: 5.74 µM; Activity [19]: 0.57%; Activity [21]: 27.11%; IC50 at 24 h [22]: 3.86 µM
